In ChEMBL document CHEMBL4428087, “Synthesis and antitumor activity evaluation of quinazoline derivatives bearing piperazine-1-carbodithioate moiety at C4-position” (Bioorg Med Chem Lett, 2016):

Experiments:
A549 = assay: Antiproliferative activity against human A549 cells after 72 hrs by MTS assay; type: functional, cell-based; conditions: A549, 72 h
How it was run: (§1)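 Cells were exposed to compound for 72 h. A first screen at 50 μM called a compound active at ≥50% inhibition versus vehicle-treated cells. Active compounds were then tested at various concentrations, and IC50 (concentration giving 50% proliferation inhibition) was derived. Values are mean ± SD from triplicate determinations in three independent experiments.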

MCF7 = assay: Antiproliferative activity against human MCF7 cells after 72 hrs by MTS assay; type: functional, cell-based; conditions: MCF7, 72 h; how it was run: as §1
HCT-116 [1] = assay: Antiproliferative activity against human HCT116 cells after 72 hrs by MTS assay; type: functional, cell-based; conditions: HCT-116, 72 h; how it was run: as §1
HCT-116 [2] = assay: Cell cycle arrest in human HCT116 cells assessed as accumulation at G2/M phase at IC50 after 24 hrs by propidium iodide staining based flow cytometry (reference value: 16.91 %); type: functional
HCT-116 [3] = assay: Cell cycle arrest in human HCT116 cells assessed as accumulation at S phase at IC50 after 24 hrs by propidium iodide staining based flow cytometry (reference value: 46.36 %); type: functional
HCT-116 [4] = assay: Cell cycle arrest in human HCT116 cells assessed as accumulation at G0/G1 phase at IC50 after 24 hrs by propidium iodide staining based flow cytometry (reference value: 34.93 %); type: functional
HCT-116 [5] = assay: Cell cycle arrest in human HCT116 cells assessed as accumulation at G0/G1 phase after 24 hrs by propidium iodide staining based flow cytometry; type: functional
How it was run: (§2)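 HCT-116 cells were treated for 24 h at multiples of IC50 (1×, 1.25× or 1.5×) or at 0.1 µM, with a DMSO control. Cells were harvested, fixed in 70% ice-cold ethanol and stained with propidium iodide. DNA content was read by flow cytometry, and the percentages of cells in G0/G1, S and G2/M were calculated. Three independent experiments were run.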

HCT-116 [6] = assay: Cell cycle arrest in human HCT116 cells assessed as accumulation at G2/M phase at 1.25 times IC50 after 24 hrs by propidium iodide staining based flow cytometry (reference value: 16.91 %); type: functional; how it was run: as §2
HCT-116 [7] = assay: Cell cycle arrest in human HCT116 cells assessed as accumulation at G2/M phase at 1.5 times IC50 after 24 hrs by propidium iodide staining based flow cytometry (reference value: 16.91 %); type: functional; how it was run: as §2
HCT-116 [8] = assay: Cell cycle arrest in human HCT116 cells assessed as accumulation at G0/G1 phase at 1.5 times IC50 after 24 hrs by propidium iodide staining based flow cytometry (reference value: 34.93 %); type: functional; how it was run: as §2
HCT-116 [9] = assay: Cell cycle arrest in human HCT116 cells assessed as accumulation at S phase at 1.25 times IC50 after 24 hrs by propidium iodide staining based flow cytometry (reference value: 46.36 %); type: functional; how it was run: as §2
HCT-116 [10] = assay: Cell cycle arrest in human HCT116 cells assessed as accumulation at sub-G1 phase after 24 hrs by propidium iodide staining based flow cytometry; type: functional; how it was run: as §2
HCT-116 [11] = assay: Cell cycle arrest in human HCT116 cells assessed as accumulation at S phase at 1.5 times IC50 after 24 hrs by propidium iodide staining based flow cytometry (reference value: 46.36 %); type: functional; how it was run: as §2
HCT-116 [12] = assay: Cell cycle arrest in human HCT116 cells assessed as accumulation at G0/G1 phase at 1.25 times IC50 after 24 hrs by propidium iodide staining based flow cytometry (reference value: 34.93 %); type: functional; how it was run: as §2
HCT-116 [13] = assay: Cell cycle arrest in human HCT116 cells assessed as accumulation at S phase at 0.1 uM after 24 hrs by propidium iodide staining based flow cytometry (reference value: 46.36 %); type: functional; how it was run: as §2
HCT-116 [14] = assay: Cell cycle arrest in human HCT116 cells assessed as accumulation at G0/G1 phase at 0.1 uM after 24 hrs by propidium iodide staining based flow cytometry (reference value: 34.93 %); type: functional; how it was run: as §2
HCT-116 [15] = assay: Cell cycle arrest in human HCT116 cells assessed as accumulation at G2/M phase at 0.1 uM after 24 hrs by propidium iodide staining based flow cytometry (reference value: 16.91 %); type: functional; how it was run: as §2

SMILES	IC50 (A549)	IC50 (MCF7)	IC50 (HCT-116 [1])	other results
COc1cc2c(N3CCN(C(=O)Nc4ccc(OC(C)C)cc4)CC3)ncnc2cc1OCCCN1CCCCC1 [TANDUTINIB]	14.8 µM	14.7 µM	18.1 µM	–
COc1cc2c(N3CCN(C(=S)SCc4cccnc4)CC3)ncnc2cc1OCCCN1CCCCC1	19.5 µM	22.2 µM	22.2 µM	–
O=c1[nH]cc(F)c(=O)[nH]1 [FLUOROURACIL]	–	–	–	Activity (HCT-116 [2]): 8.29%; Activity (HCT-116 [3]): 62.28%; Activity (HCT-116 [4]): 28.47%
COc1cc2c(N3CCN(C(=S)SCc4ccc(Cl)cc4)CC3)ncnc2cc1OCCCN1CCCCC1	4.71 µM	3.94 µM	8.04 µM	–
COc1cc2c(N3CCN(C(=S)SCc4ccc(Br)cc4)CC3)ncnc2cc1OCCCN1CCCCC1	4.31 µM	3.93 µM	4.52 µM	–
COc1cc2c(N3CCN(C(=S)SCc4ccsc4)CC3)ncnc2cc1OCCCN1CCCCC1	4.84 µM	5.17 µM	5.64 µM	–
COc1ccc(CSC(=S)N2CCN(c3ncnc4cc(OCCCN5CCCCC5)c(OC)cc34)CC2)cc1	4.25 µM	4.16 µM	4.92 µM	–
COc1cc2c(N3CCN(C(=S)SCC4CCCCC4)CC3)ncnc2cc1OCCCN1CCCCC1	4.06 µM	3.99 µM	4.55 µM	Activity (HCT-116 [5]): Dose-dependent effect; Activity (HCT-116 [2]): 28.74%; Activity (HCT-116 [3]): 26.82%; Activity (HCT-116 [6]): 24.97%; Activity (HCT-116 [7]): 14.4%; Activity (HCT-116 [4]): 44.47%; Activity (HCT-116 [8]): 55.8%; Activity (HCT-116 [9]): 23.67%; Activity (HCT-116 [10]): Dose-dependent effect; Activity (HCT-116 [11]): 27.37%; Activity (HCT-116 [12]): 50.65%
COc1cc2c(N3CCN(C(=S)SCc4ccc(F)c(F)c4)CC3)ncnc2cc1OCCCN1CCCCC1	4.9 µM	3.07 µM	5.96 µM	–
COc1cc2c(N3CCN(C(=S)SCc4ccc(F)cc4F)CC3)ncnc2cc1OCCCN1CCCCC1	5.44 µM	4.67 µM	4.64 µM	–
COc1cc2c(N3CCN(C(=S)SCC4CCCO4)CC3)ncnc2cc1OCCCN1CCCCC1 (centres undefined)	22.8 µM	22.7 µM	19.2 µM	–
COc1cc2c(N3CCN(C(=S)SC)CC3)ncnc2cc1OCCCN1CCCCC1	33.4 µM	27.5 µM	24.4 µM	–
COc1cc2c(N3CCN(C(=S)SCc4c(F)c(F)c(F)c(F)c4F)CC3)ncnc2cc1OCCCN1CCCCC1	4.58 µM	4.14 µM	4.45 µM	–
COc1cc2c(N3CCN(C(=S)SCc4ccccn4)CC3)ncnc2cc1OCCCN1CCCCC1	28.8 µM	20.7 µM	20.6 µM	–
COc1cc2c(N3CCN(C(=S)SC(C)C)CC3)ncnc2cc1OCCCN1CCCCC1	11.3 µM	8.37 µM	10.4 µM	–
COc1cc2c(N3CCN(C(=S)SCc4ccccc4)CC3)ncnc2cc1OCCCN1CCCCC1	15.7 µM	28 µM	28.8 µM	–
COc1cc2c(N3CCN(C(=S)SCc4ccc([N+](=O)[O-])cc4)CC3)ncnc2cc1OCCCN1CCCCC1	5.36 µM	6.89 µM	5.65 µM	–
COc1cc2c(N3CCN(C(=S)SCc4ccc(C(=O)O)cc4)CC3)ncnc2cc1OCCCN1CCCCC1	> 50 µM	> 50 µM	> 50 µM	–
COc1cc2c(N3CCN(C(=S)SCC4CCOCC4)CC3)ncnc2cc1OCCCN1CCCCC1	19.1 µM	18.4 µM	15.1 µM	–
COc1cccc(CSC(=S)N2CCN(c3ncnc4cc(OCCCN5CCCCC5)c(OC)cc34)CC2)c1	4.58 µM	3.86 µM	8.01 µM	–
COc1cc2c(N3CCN(C(=S)SCc4ccncc4)CC3)ncnc2cc1OCCCN1CCCCC1	> 50 µM	> 50 µM	> 50 µM	–
CCN(CC)CCNC(=O)c1c(C)[nH]c(/C=C2\C(=O)Nc3ccc(F)cc32)c1C [SUNITINIB]	–	–	–	Activity (HCT-116 [5]): Dose-dependent effect; Activity (HCT-116 [13]): 33.36%; Activity (HCT-116 [14]): 50.07%; Activity (HCT-116 [15]): 14.16%
CCSC(=S)N1CCN(c2ncnc3cc(OCCCN4CCCCC4)c(OC)cc23)CC1	18.4 µM	16.6 µM	10.3 µM	–
COc1cc2c(N3CCN(C(=S)SCc4ccco4)CC3)ncnc2cc1OCCCN1CCCCC1	6.58 µM	7.29 µM	7.3 µM	–
CCCSC(=S)N1CCN(c2ncnc3cc(OCCCN4CCCCC4)c(OC)cc23)CC1	8.07 µM	10.5 µM	8.67 µM	–
COc1cc2c(N3CCN(C(=S)SCc4ccc(F)cc4)CC3)ncnc2cc1OCCCN1CCCCC1	4.25 µM	4.2 µM	4.5 µM	–
COc1cc2c(N3CCN(C(=S)SCc4ccc(C)cc4)CC3)ncnc2cc1OCCCN1CCCCC1	4.51 µM	3.73 µM	5.46 µM	–
COc1cc2c(N3CCN(C(=S)SCC4OCCO4)CC3)ncnc2cc1OCCCN1CCCCC1	24.6 µM	29.6 µM	23.9 µM	–
COc1cc2c(N3CCN(C(=S)SCc4ccc(C#N)cc4)CC3)ncnc2cc1OCCCN1CCCCC1	9.52 µM	10.1 µM	8.67 µM	–
